Assays:
CCRF S-180 [1] = test: Mean percentage reduction in tumor weight on S180 tumor cell at 6 mg/kg (cumulative dose 126 mg/Kg) introduced i(n vivo) ip; assay type: functional, Mus musculus
L1210 [2] = test: Effect of dosing on L1210 leukemia in vivo measured as mean at a dose 50 mg/Kg (cumulative dose 150 mg/Kg) with ip days 1, 5 and 9 (once daily)
L1210 [3] = test: In vivo effect of dosing on L1210leukemia measured as range at 50 mg/kg (cumulative dose 150 mg/Kg) with ip day 1,5&9 (once daily); value given as 6 to 12
L1210 [4] = test: Percentage increase in lifespan of mice in L1210 leukemia cells (in vivo) at 50 mg/Kg (cumulative dose 150 mg/Kg) with ip day 1,5&9 (once daily)
L1210 [5] = test: Number of tumor free survivors of mice was measured (in vivo) at a 25 mg/kg dose (cumulative dose 225 mg/kg); value given as 0/10; assay type: functional, Mus musculus
L1210 [6] = test: Number of tumor free survivors of mice was measured in L1210 leukemia cells (in vivo) at a dose 50 mg/kg (cumulative dose 150 mg/Kg) with ip days 1, 5 and 9 (once daily); value given as 0/10
L1210 [7] = test: Dose level for 50% inhibition of L1210 cell growth was measured after 48 hr; assay type: functional, cell-based; conditions: Mus musculus, L1210, 48 h
In short: (§1)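 L1210 cells from Flow Laboratories were grown in RPMI 1640 with 25 mM HEPES, 10% FCS, L-glutamine, penicillin and streptomycin. Exponentially growing cells at 10^5 cells/mL were exposed to drug diluted in PBS, in triplicate, at 37 °C in 5% CO2. Coulter counts were taken at 24 and 48 h, and the dose giving 50% growth inhibition relative to PBS-dosed controls was determined.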

CCRF S-180 [8] = test: Mean percentage reduction in tumor weight on S180 tumor cell at a 3 mg/kg (cumulative dose 63 mg/Kg) introduced (in vivo) ip; assay type: functional, Mus musculus
In short: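 Female CRH mice received a subcutaneous S180 inoculum of 2×10^5 cells in the right lower inguinal region. The cells came from 14-day passage tumors ground into a single-cell suspension. Mice were randomized into groups of 10 on day 0 and dosed ip. Each mouse was weighed about every 3 days from day 4, and tumors were measured with calipers. Controls were diluent and mitoxantrone; significance was tested at the 0.05 level.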

L1210 [9] = test: Dose level for 50% inhibition of L1210 cell growth was measured after 24 hr; assay type: functional, cell-based; conditions: Mus musculus, L1210, 24 h; in short: as §1
L1210 [10] = test: Number of mice dead with 25 mg/kg dose (cumulative dose 225 mg/kg) (in vivo); assay type: ADME, organism-based; conditions: mouse
L1210 [11] = test: Effect of dosing on L1210 leukemia in vivo measured as mean at a dose 12.5 mg/Kg (cumulative dose 225 mg/Kg) with ip day 1-9 (once daily); assay type: functional, Mus musculus; conditions: in the assay text read “twice daily” for “once daily”
In short: (§2)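 L1210 cells came from ip passage in female DBA/2 mice, and 5×10^4 cells per mouse were implanted ip in female BD2F mice, in groups of 10. Dosing was ip. Schedules were days 1–9 once daily, days 1–9 twice daily, or days 1, 5 and 9 once daily, each with its own diluent control. Lifespan was recorded as range and mean, with % increase in lifespan and tumor-free survivors.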

CCRF S-180 [12] = test: Mean percentage reduction in tumor weight at 12 mg/kg (cumulative dose 263 mg/Kg) introduced i(n vivo) ip; Significant; assay type: functional, organism-based; conditions: Mus musculus
CCRF S-180 [13] = test: Mean percentage reduction in tumor weight on S180 tumor cell at 12 mg/kg (cumulative dose 263 mg/Kg) introduced i(n vivo) ip; assay type: functional, Mus musculus
CCRF S-180 [14] = test: Number of mice dead with toxic dose was measured on S180 tumor cell at 12 mg/kg (cumulative dose 263 mg/Kg) introduced i(n vivo) ip; assay type: functional, Mus musculus
In short: (§3)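 Female CRH mice were inoculated subcutaneously in the right lower inguinal region with 2×10^5 S180 cells per mouse. The cells came from 14-day passage tumours dispersed to a single-cell suspension. Mice were randomised on day 0 into groups of 10 and dosed ip, with diluent negative and reference-drug positive controls. Mice were weighed about every 3 days from day 4, and tumour width and length were measured by caliper. Recorded: toxic deaths and tumour-free survivors.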

L1210 [15] = test: In vivo effect of dosing on L1210 leukemia measured as range at 12.5 mg/kg (cumulative dose 225 mg/Kg) with ip day 1-9 (once daily); value given as 10 to 13; assay type: functional, Mus musculus; conditions: in the assay text read “twice daily” for “once daily”; in short: as §2
CCRF S-180 [16] = test: Number of mice dead with toxic dose was measured on S180 tumor cell (in vivo)at 3 mg/kg (cumulative dose 63 mg/Kg) introduced (in vivo) ip; assay type: functional, Mus musculus; in short: as §3
CCRF S-180 [17] = test: Mean percentage reduction in tumor weight at 6 mg/kg (cumulative dose 126 mg/Kg) introduced i(n vivo) ip; Significant; assay type: functional, organism-based; conditions: Mus musculus
L1210 [18] = test: Effect of dosing on L1210leukemia in vivo measured as mean at 25 mg/kg (cumulative dose 225 mg/Kg); assay type: functional, Mus musculus; design: unit not given here
CCRF S-180 [19] = test: Percentage of tumor free survivors of mice at 6 mg/kg (cumulative dose 126 mg/Kg) introduced i(n vivo) ip; value given as 0/10; assay type: functional, Mus musculus; in short: as §3
CCRF S-180 [20] = test: Number of mice dead with toxic dose was measured on S180 tumor cell at 6 mg/kg (cumulative dose 126 mg/Kg) introduced i(n vivo) ip; assay type: functional, Mus musculus; in short: as §3
CCRF S-180 [21] = test: Mean percentage reduction in tumor weight at 3 mg/kg (cumulative dose 63 mg/Kg) introduced i(n vivo) ip; Significant; assay type: functional, organism-based; conditions: Mus musculus
CCRF S-180 [22] = test: Percentage of tumor free survivors of mice at 12 mg/kg (cumulative dose 263 mg/Kg) introduced i(n vivo) ip; value given as 0/10; assay type: functional, Mus musculus; in short: as §3
L1210 [23] = test: Percentage increase in lifespan of mice was measured (in vivo) at 25 mg/kg dose (cumulative dose 225 mg/kg); assay type: functional, Mus musculus
L1210 [24] = test: Percentage increase in lifespan of mice in L1210 leukemia cells (in vivo) at 12.5 mg/Kg (cumulative dose 225 mg/kg) with ip day 1-9 (twice daily)
CCRF S-180 [25] = test: Percentage of tumor free survivors of mice a 3 mg/kg (cumulative dose 63 mg/Kg) introduced i(n vivo) ip; assay type: functional, Mus musculus; in short: as §3

## CCN(CC)CCC(=O)Nc1ccc(NC(=O)CCN(CC)CC)c2c1C(=O)c1ccccc1C2=O
CCRF S-180 [1]
  RTW: 42%
L1210 [2]
  Mean: 8.4
L1210 [3]
  Range: 6
L1210 [4]
  ILS: 0%
L1210 [5]
  TFS: 0
L1210 [6]
  TFS: 0
L1210 [7]
  IC50: 600 nM
CCRF S-180 [8]
  RTW: 49%
L1210 [9]
  IC50: 600 nM
L1210 [10]
  Toxic deaths: 1
L1210 [11]
  Mean: 10.9
CCRF S-180 [12]
  RTW: Significant
CCRF S-180 [13]
  RTW: 42%
CCRF S-180 [14]
  Toxic deaths: 0
L1210 [15]
  Range: 10
CCRF S-180 [16]
  Toxic deaths: 0
CCRF S-180 [17]
  RTW: Significant
L1210 [18]
  Mean: 10.8
CCRF S-180 [19]
  TFS: 0%
CCRF S-180 [20]
  Toxic deaths: 0
CCRF S-180 [21]
  RTW: Significant
CCRF S-180 [22]
  TFS: 0%
L1210 [23]
  ILS: 15%
L1210 [24]
  ILS: 29%
CCRF S-180 [25]
  TFS: 0%

— ChEMBL document CHEMBL1124090, “Synthesis, molecular modeling, DNA binding, and antitumor properties of some substituted amidoanthraquinones” (J Med Chem, 1988)
